Measurements as given in ChEMBL document CHEMBL1125920, “Synthesis and biological activity of 5-alkyl-1,7,8-trisubstituted-6-fluoroquinoline-3-carboxylic acids” (1991).
In brackets after ≈: the same amount, converted by molar mass.

Legend:
[1] = tested on: Enterococcus faecalis; test: Antibacterial activity was determined against gram positive organism, Streptococcus faecalis (MGH-2); assay type: functional
Method in brief: (§1)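 MIC by standard microtitration against a panel of 10 representative Gram-negative and Gram-positive organisms; values reported in µg/mL.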

[2] = MIC ratio measured as the mean MICs of gram-positive bacteria; assay type: functional
Method in brief: (§2)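 Geometric mean of the MICs (µg/mL) over the Gram-negative or the Gram-positive strains of the 10-organism microtitration panel, calculated separately for each class.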

[3] = tested on: Klebsiella pneumoniae; test: Antibacterial activity was determined against gram negative organism, K. pneumoniae (MGH-2); assay type: functional; method in brief: as §1
[4] = tested on: Escherichia coli; test: Antibacterial activity was determined against gram negative organism, E. coli(vogel); assay type: functional; method in brief: as §1
[5] = tested on: Streptococcus pneumoniae; test: Antibacterial activity was determined against gram positive organism, Streptococcus pneumoniae (SV-1); assay type: functional; method in brief: as §1
[6] = tested on: Pseudomonas aeruginosa; test: Antibacterial activity was determined against gram negative organism, Pseudomonas aeruginosa (UI-18); assay type: functional; method in brief: as §1
[7] = tested on: Enterobacter cloacae; test: Antibacterial activity against gram negative organism, […] (MA2646); assay type: functional
[8] = tested on: Bacteria; test: Antibacterial activity was determined against gram negative organism, Providencia rettgeri. (M1771); assay type: functional; method in brief: as §1
[9] = MIC ratio measured as the mean MICs of gram-negative bacteria; assay type: functional; method in brief: as §2
[10] = tested on: Staphylococcus aureus; test: Antibacterial activity was determined against gram positive organism, Staphylococcus aureus (UC76); assay type: functional; method in brief: as §1
[11] = tested on: Streptococcus pyogenes; test: Antibacterial activity was determined against gram positive organism, Streptococcus pyogenes (C203); assay type: functional; method in brief: as §1
[12] = tested on: Staphylococcus aureus; test: Antibacterial activity was determined against gram positive organism, Staphylococcus aureus (H228); assay type: functional; method in brief: as §1
[13] = molecular target: DNA gyrase (Escherichia coli) (UniProt P0AES6+P0AES4)

## NC1CCN(c2cc3c(cc2F)c(=O)c(C(=O)O)cn3-c2ccc(F)cc2F)C1 (stereo unspecified)
[1]
  MIC: 0.1 µg/mL (≈ 0.248 µM)
[2]
  Ratio: 0.033
[3]
  MIC: 0.05 µg/mL (≈ 0.124 µM)
[4]
  MIC: 0.025 µg/mL (≈ 0.062 µM)
[5]
  MIC: 0.025 µg/mL (≈ 0.062 µM)
[6]
  MIC: 0.4 µg/mL (≈ 0.992 µM)
[7]
  MIC: 0.05 µg/mL (≈ 0.124 µM)
[8]
  MIC: 0.1 µg/mL (≈ 0.248 µM)
[9]
  Ratio: 0.076
[10]
  MIC: 0.013 µg/mL (≈ 0.0322 µM)
[11]
  MIC: 0.025 µg/mL (≈ 0.062 µM)
[12]
  MIC: 0.05 µg/mL (≈ 0.124 µM)

## O=C(O)c1cn(-c2ccc(F)cc2F)c2cc(N3CCNCC3)c(F)cc2c1=O
[1]
  MIC: 0.4 µg/mL (≈ 0.992 µM)
[2]
  Ratio: 0.17
[3]
  MIC: 0.1 µg/mL (≈ 0.248 µM)
[4]
  MIC: 0.05 µg/mL (≈ 0.124 µM)
[5]
  MIC: 0.1 µg/mL (≈ 0.248 µM)
[6]
  MIC: 0.8 µg/mL (≈ 1.98 µM)
[7]
  MIC: 0.05 µg/mL (≈ 0.124 µM)
[8]
  MIC: 0.1 µg/mL (≈ 0.248 µM)
[9]
  Ratio: 0.11
[10]
  MIC: 0.05 µg/mL (≈ 0.124 µM)
[11]
  MIC: 0.2 µg/mL (≈ 0.496 µM)
[12]
  MIC: 0.4 µg/mL (≈ 0.992 µM)

## CC1(CN)CCN(c2c(F)cc3c(=O)c(C(=O)O)cn(C4CC4)c3c2F)C1 (stereo unspecified)
[1]
  MIC: 0.013 µg/mL (≈ 0.0344 µM)
[2]
  Ratio: 0.095
[13]
  DNA cleavage: 2.6 µg/mL
[3]
  MIC: 0.1 µg/mL (≈ 0.265 µM)
[4]
  MIC: 0.05 µg/mL (≈ 0.132 µM)
[5]
  MIC: 0.006 µg/mL (≈ 0.0159 µM)
[7]
  MIC: 0.025 µg/mL (≈ 0.0662 µM)
[8]
  MIC: 0.2 µg/mL (≈ 0.53 µM)
[9]
  Ratio: 0.1
[10]
  MIC: 0.003 µg/mL (≈ 0.00795 µM)
[11]
  MIC: 0.025 µg/mL (≈ 0.0662 µM)

## CCn1cc(C(=O)O)c(=O)c2cc(F)c(N3CC(C)NC(C)C3)cc21 (stereo unspecified)
[1]
  MIC: 1.6 µg/mL (≈ 4.61 µM)
[2]
  Ratio: 1.21
[3]
  MIC: 0.4 µg/mL (≈ 1.15 µM)
[4]
  MIC: 0.2 µg/mL (≈ 0.576 µM)
[5]
  MIC: 1.6 µg/mL (≈ 4.61 µM)
[6]
  MIC: 6.3 µg/mL (≈ 18.1 µM)
[7]
  MIC: 0.2 µg/mL (≈ 0.576 µM)
[8]
  MIC: 0.8 µg/mL (≈ 2.3 µM)
[9]
  Ratio: 0.6
[10]
  MIC: 0.4 µg/mL (≈ 1.15 µM)
[11]
  MIC: 1.6 µg/mL (≈ 4.61 µM)
[12]
  MIC: 1.6 µg/mL (≈ 4.61 µM)

## CCNCC1CCN(c2cc3c(cc2F)c(=O)c(C(=O)O)cn3-c2ccc(F)cc2F)C1 (stereo unspecified)
[1]
  MIC: 0.2 µg/mL (≈ 0.449 µM)
[2]
  Ratio: 0.087
[3]
  MIC: 0.8 µg/mL (≈ 1.8 µM)
[4]
  MIC: 0.2 µg/mL (≈ 0.449 µM)
[5]
  MIC: 0.1 µg/mL (≈ 0.224 µM)
[6]
  MIC: 3.1 µg/mL (≈ 6.96 µM)
[7]
  MIC: 0.4 µg/mL (≈ 0.898 µM)
[8]
  MIC: 1.6 µg/mL (≈ 3.59 µM)
[9]
  Ratio: 0.79
[10]
  MIC: 0.025 µg/mL (≈ 0.0561 µM)
[11]
  MIC: 0.1 µg/mL (≈ 0.224 µM)
[12]
  MIC: 0.1 µg/mL (≈ 0.224 µM)

## CCc1c(F)c(N2CCNCC2)cc2c1c(=O)c(C(=O)O)cn2C1CC1
[1]
  MIC: > 25 µg/mL
[2]
  Ratio: 16.2
[3]
  MIC: 1.6 µg/mL (≈ 4.45 µM)
[4]
  MIC: 0.4 µg/mL (≈ 1.11 µM)
[5]
  MIC: 12.5 µg/mL (≈ 34.8 µM)
[6]
  MIC: 12.5 µg/mL (≈ 34.8 µM)
[7]
  MIC: 0.8 µg/mL (≈ 2.23 µM)
[8]
  MIC: 6.3 µg/mL (≈ 17.5 µM)
[9]
  Ratio: 1.91
[10]
  MIC: 6.3 µg/mL (≈ 17.5 µM)
[11]
  MIC: 25 µg/mL (≈ 69.6 µM)
[12]
  MIC: 25 µg/mL (≈ 69.6 µM)

## CCc1c(F)c(N2CCC(N)C2)cc2c1c(=O)c(C(=O)O)cn2C1CC1 (stereo unspecified)
[1]
  MIC: 25 µg/mL (≈ 69.6 µM)
[2]
  Ratio: 5.45
[3]
  MIC: 1.6 µg/mL (≈ 4.45 µM)
[4]
  MIC: 0.4 µg/mL (≈ 1.11 µM)
[5]
  MIC: 1.6 µg/mL (≈ 4.45 µM)
[6]
  MIC: 12.5 µg/mL (≈ 34.8 µM)
[7]
  MIC: 0.8 µg/mL (≈ 2.23 µM)
[8]
  MIC: 6.3 µg/mL (≈ 17.5 µM)
[9]
  Ratio: 2.09
[10]
  MIC: 3.1 µg/mL (≈ 8.63 µM)
[11]
  MIC: 3.1 µg/mL (≈ 8.63 µM)
[12]
  MIC: 12.5 µg/mL (≈ 34.8 µM)

## CCn1cc(C(=O)O)c(=O)c2cc(F)c(N3CCNCC3)cc21 [NORFLOXACIN]
[2]
  Ratio: 0.61
[13]
  DNA cleavage: 1 µg/mL
[8]
  MIC: 0.025 µg/mL (≈ 0.0783 µM)
[9]
  Ratio: 0.057

## CCc1c(F)c(N2CCNC(C)C2)cc2c1c(=O)c(C(=O)O)cn2C1CC1 (stereo unspecified)
[1]
  MIC: > 25 µg/mL
[2]
  Ratio: 10.9
[3]
  MIC: 1.6 µg/mL (≈ 4.28 µM)
[4]
  MIC: 0.4 µg/mL (≈ 1.07 µM)
[5]
  MIC: 12.5 µg/mL (≈ 33.5 µM)
[6]
  MIC: 6.3 µg/mL (≈ 16.9 µM)
[7]
  MIC: 0.8 µg/mL (≈ 2.14 µM)
[8]
  MIC: 6.3 µg/mL (≈ 16.9 µM)
[9]
  Ratio: 1.83
[10]
  MIC: 3.1 µg/mL (≈ 8.3 µM)
[11]
  MIC: 25 µg/mL (≈ 66.9 µM)
[12]
  MIC: 6.3 µg/mL (≈ 16.9 µM)

## CC1CN(c2c(F)cc3c(=O)c(C(=O)O)cn(C4CC4)c3c2F)CCN1 (stereo unspecified)
[1]
  MIC: 0.4 µg/mL (≈ 1.1 µM)
[2]
  Ratio: 0.26
[13]
  DNA cleavage: 1 µg/mL
[5]
  MIC: 0.4 µg/mL (≈ 1.1 µM)
[6]
  MIC: 0.4 µg/mL (≈ 1.1 µM)
[7]
  MIC: 0.05 µg/mL (≈ 0.138 µM)
[8]
  MIC: 0.1 µg/mL (≈ 0.275 µM)
[9]
  Ratio: 0.066
[10]
  MIC: 0.1 µg/mL (≈ 0.275 µM)
[11]
  MIC: 0.4 µg/mL (≈ 1.1 µM)
[12]
  MIC: 0.2 µg/mL (≈ 0.55 µM)

## CC1(CN)CCN(c2cc3c(cc2F)c(=O)c(C(=O)O)cn3C2CC2)C1 (stereo unspecified)
[1]
  MIC: 0.1 µg/mL (≈ 0.278 µM)
[2]
  Ratio: 0.044
[13]
  DNA cleavage: 3 µg/mL
[3]
  MIC: 0.4 µg/mL (≈ 1.11 µM)
[4]
  MIC: 0.2 µg/mL (≈ 0.556 µM)
[5]
  MIC: 0.025 µg/mL (≈ 0.0696 µM)
[6]
  MIC: 0.8 µg/mL (≈ 2.23 µM)
[7]
  MIC: 0.8 µg/mL (≈ 2.23 µM)
[8]
  MIC: 0.8 µg/mL (≈ 2.23 µM)
[9]
  Ratio: 0.53
[11]
  MIC: 0.05 µg/mL (≈ 0.139 µM)
